According to publication PMC9924264 (Journal of Medicinal Chemistry, 2023):
One block for each compound: values may come before it.

Columns and labels:
BMPR2 kinase domain [1] = target: T1, BMPR2 kinase domain (Homo sapiens, UniProt Q13873); test: Thermal shift assay; type: binding; details: 50 μM compound; BMPR2 alone Tm 52.1 °C
T1 sequence (Q13873 188-517): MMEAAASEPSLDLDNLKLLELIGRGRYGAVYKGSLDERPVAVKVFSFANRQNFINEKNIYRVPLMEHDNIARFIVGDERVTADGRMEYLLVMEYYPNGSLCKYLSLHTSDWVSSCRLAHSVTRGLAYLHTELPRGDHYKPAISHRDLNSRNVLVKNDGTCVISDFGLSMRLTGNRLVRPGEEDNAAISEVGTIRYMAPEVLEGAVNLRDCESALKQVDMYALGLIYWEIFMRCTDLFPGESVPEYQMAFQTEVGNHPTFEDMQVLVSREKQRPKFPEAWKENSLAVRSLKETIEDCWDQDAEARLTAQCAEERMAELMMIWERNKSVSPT
Method in brief: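 Purified BMPR2 kinase domain (1 μg) in 50 mM Tris–HCl pH 7.5, 150 mM NaCl with 50 μM test compound and 5× SYPRO Orange. Heated 20 to 95 °C, fluorescence read every 10 s. Tm taken from the unfolding curve; three technical replicates averaged.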

ACVRL1 (ALK1) = ACVRL1 (ALK1) (Homo sapiens, UniProt P37023); test: ThermoFisher SelectScreen LanthaScreen assay; type: binding; details: ALK1, text
ACVRL1 (ALK1), sequence (P37023 22-503): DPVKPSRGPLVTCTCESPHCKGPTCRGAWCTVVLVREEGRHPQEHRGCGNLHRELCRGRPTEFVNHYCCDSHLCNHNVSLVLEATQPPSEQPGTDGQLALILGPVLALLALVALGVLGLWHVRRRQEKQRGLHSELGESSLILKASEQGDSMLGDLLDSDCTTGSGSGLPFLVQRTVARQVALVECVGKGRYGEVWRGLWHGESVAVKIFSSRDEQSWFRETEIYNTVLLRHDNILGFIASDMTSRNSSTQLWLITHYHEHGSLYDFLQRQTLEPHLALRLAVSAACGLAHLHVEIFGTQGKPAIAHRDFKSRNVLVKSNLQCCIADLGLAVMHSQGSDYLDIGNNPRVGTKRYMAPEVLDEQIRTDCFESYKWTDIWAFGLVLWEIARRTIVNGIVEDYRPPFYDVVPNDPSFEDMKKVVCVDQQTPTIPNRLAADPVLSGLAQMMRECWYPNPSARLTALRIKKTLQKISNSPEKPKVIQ

ACVR1 (ALK2) = target: T2, ACVR1 (ALK2) (Homo sapiens, UniProt Q04771); test: ThermoFisher SelectScreen LanthaScreen assay; type: binding; details: ALK2, text
T2 sequence (Q04771 21-509): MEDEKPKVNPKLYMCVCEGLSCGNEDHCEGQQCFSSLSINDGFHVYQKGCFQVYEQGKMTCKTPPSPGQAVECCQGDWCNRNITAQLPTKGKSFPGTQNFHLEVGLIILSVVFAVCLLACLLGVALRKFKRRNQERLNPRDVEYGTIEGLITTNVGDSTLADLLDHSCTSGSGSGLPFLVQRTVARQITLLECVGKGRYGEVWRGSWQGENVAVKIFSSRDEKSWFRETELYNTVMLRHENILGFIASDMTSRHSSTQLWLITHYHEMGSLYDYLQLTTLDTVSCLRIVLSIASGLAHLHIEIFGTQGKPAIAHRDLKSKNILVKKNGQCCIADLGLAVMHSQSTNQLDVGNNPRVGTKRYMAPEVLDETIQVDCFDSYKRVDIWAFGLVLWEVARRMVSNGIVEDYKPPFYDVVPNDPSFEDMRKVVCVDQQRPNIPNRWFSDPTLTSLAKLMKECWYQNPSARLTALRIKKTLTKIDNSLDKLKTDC

BMPR1A (ALK3) = BMPR1A (ALK3) (Homo sapiens, UniProt P36894); test: ThermoFisher SelectScreen LanthaScreen assay; type: binding
BMPR1A (ALK3), sequence (P36894 24-532): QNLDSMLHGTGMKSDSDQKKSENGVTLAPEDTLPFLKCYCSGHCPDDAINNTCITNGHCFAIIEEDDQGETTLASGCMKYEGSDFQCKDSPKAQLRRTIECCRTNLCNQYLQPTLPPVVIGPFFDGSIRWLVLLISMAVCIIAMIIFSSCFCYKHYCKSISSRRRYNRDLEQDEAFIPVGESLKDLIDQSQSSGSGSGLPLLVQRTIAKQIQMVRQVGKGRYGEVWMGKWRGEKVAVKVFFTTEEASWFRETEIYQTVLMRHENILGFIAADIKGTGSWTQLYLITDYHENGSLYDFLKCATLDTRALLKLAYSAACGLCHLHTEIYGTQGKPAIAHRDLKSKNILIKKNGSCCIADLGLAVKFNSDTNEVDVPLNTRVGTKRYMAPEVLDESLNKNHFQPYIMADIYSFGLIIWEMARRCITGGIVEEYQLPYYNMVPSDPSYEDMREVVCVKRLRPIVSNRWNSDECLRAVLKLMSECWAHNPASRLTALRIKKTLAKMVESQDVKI

ACVR1B (ALK4) = target: T3, ACVR1B (ALK4) (Homo sapiens, UniProt P36896); test: ThermoFisher SelectScreen Z’-LYTE assay; type: biochemical; details: N/A = not active
T3 sequence (P36896 24-505): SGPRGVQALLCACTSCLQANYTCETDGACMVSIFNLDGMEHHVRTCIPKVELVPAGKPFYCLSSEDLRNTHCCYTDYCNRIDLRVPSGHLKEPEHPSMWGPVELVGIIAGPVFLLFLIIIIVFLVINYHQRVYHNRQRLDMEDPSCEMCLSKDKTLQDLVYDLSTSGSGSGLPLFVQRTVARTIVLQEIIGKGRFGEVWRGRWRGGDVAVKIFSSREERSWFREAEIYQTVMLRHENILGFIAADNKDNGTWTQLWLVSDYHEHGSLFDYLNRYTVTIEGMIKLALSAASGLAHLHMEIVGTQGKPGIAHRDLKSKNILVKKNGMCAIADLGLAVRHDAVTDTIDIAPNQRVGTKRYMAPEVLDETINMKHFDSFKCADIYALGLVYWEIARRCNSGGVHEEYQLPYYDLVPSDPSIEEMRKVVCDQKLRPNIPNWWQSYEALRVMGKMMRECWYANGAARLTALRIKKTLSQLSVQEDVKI

TGFBR1 (ALK5) = target: T4, TGFBR1 (ALK5) (Homo sapiens, UniProt P36897); test: ThermoFisher SelectScreen LanthaScreen assay; type: binding
T4 sequence (P36897 34-503): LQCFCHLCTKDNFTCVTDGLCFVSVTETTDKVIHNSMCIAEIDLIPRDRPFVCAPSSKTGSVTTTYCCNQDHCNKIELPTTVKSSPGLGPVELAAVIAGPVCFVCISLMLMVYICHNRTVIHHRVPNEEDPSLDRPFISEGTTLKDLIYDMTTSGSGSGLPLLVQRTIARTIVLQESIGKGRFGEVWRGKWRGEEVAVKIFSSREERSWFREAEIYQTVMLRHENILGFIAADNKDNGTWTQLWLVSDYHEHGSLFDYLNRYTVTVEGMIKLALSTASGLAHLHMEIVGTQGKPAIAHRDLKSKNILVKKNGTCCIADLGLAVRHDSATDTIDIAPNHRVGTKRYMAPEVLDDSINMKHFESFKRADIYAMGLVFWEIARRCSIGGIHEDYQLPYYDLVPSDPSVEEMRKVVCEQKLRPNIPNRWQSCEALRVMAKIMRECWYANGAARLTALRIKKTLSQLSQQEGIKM

BMPR1B (ALK6) = BMPR1B (ALK6) (Homo sapiens, UniProt O00238); test: ThermoFisher SelectScreen LanthaScreen assay; type: binding
BMPR1B (ALK6), sequence (O00238 14-502): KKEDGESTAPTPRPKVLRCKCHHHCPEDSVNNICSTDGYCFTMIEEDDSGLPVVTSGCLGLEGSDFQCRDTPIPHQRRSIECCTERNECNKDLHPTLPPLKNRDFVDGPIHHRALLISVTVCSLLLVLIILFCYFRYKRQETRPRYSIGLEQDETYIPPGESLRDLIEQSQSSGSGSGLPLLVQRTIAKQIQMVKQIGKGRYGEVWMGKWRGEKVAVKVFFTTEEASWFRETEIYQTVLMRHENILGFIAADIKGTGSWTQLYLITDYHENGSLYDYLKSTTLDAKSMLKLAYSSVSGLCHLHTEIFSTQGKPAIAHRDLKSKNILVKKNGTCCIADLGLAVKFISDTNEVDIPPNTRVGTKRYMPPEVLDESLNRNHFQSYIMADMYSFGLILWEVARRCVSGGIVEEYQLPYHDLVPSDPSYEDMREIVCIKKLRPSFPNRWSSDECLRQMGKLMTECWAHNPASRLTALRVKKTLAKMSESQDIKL

TGFBR2 = TGFBR2 (Homo sapiens, UniProt P37173); test: ThermoFisher SelectScreen LanthaScreen assay; type: binding
TGFBR2, sequence (P37173 23-567): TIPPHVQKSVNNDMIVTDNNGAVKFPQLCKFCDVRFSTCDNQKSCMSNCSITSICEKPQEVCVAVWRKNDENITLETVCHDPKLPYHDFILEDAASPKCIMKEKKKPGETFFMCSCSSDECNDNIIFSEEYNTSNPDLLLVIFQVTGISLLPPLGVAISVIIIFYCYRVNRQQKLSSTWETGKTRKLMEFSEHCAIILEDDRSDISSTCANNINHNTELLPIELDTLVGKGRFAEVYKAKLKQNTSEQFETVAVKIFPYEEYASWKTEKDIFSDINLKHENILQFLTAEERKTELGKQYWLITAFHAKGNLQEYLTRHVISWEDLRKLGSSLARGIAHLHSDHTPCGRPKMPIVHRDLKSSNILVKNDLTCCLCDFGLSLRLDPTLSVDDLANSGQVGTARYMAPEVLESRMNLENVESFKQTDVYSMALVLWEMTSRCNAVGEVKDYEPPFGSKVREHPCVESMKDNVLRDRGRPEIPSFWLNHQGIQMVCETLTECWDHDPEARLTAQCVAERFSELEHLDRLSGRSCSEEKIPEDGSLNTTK

ACVR2A = ACVR2A (Homo sapiens, UniProt P27037); test: ThermoFisher SelectScreen LanthaScreen assay; type: binding; details: N/A = not active
Method in brief: (§1)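 Outsourced kinase profiling in TR-FRET binding format, measuring displacement of a tight-binding tracer from the kinase by test compound. IC50 reported.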

ACVR2B = ACVR2B (Homo sapiens, UniProt Q13705); test: ThermoFisher SelectScreen LanthaScreen assay; type: binding; details: N/A = not active
ACVR2B, sequence (Q13705 19-512): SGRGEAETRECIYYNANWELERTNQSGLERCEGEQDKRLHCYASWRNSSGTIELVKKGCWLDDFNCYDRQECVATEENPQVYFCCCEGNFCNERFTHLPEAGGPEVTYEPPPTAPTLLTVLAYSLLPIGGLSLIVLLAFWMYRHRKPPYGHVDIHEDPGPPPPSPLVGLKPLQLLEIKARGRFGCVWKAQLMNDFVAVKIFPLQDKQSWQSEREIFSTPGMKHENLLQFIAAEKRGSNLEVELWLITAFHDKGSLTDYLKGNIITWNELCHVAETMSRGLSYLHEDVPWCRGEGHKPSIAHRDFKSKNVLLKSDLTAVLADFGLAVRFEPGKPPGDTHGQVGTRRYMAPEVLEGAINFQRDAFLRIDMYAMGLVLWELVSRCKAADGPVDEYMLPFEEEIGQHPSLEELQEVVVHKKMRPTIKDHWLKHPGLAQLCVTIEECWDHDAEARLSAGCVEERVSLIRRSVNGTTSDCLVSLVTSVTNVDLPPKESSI
Method in brief: as §1

BMPR2 kinase domain [2] = target: T1, BMPR2 kinase domain; test: BMPR2 Kinase-Glo kinase inhibition assay; type: biochemical; details: for fold loss of BMPR2 potency: compared to parent CDD-1115 (CDD-1280: relative to CDD-1281)
Method in brief: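 Recombinant human BMPR2 kinase domain (aa188-517, C-terminal His-tag) expressed in E. coli and purified by affinity, anion-exchange and size-exclusion chromatography. Substrate-free ATPase end-point assay: 10 μM ATP, 0.02% Tween-20, kinase buffer, 30 min at 30 °C. Enzyme level optimized for linear initial velocity. Leftover ATP read by luciferase luminescence, with no-kinase controls. Kiapp from modified Morrison equation fit to normalized fractional activity, no inhibition mode assumed.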

[3] = tested on: pSMAD1/5 in human umbilical vein endothelial cells (HUVECs); test: pSMAD1/5 Western blot, BMP9-stimulated HUVECs; type: cell-based; details: 25 μM, 30 min pretreatment, 0.5 ng/mL BMP9 15 min
Method in brief: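 HUVECs, about 3 × 10^5 per well, starved overnight in Kaighn's F-12 with 0.5% FBS and 30 μg/mL endothelial cell growth supplement. Pretreated with inhibitors for 30 min, then given 0.5 ng/mL BMP9 for 15 min. Lysed with protease and phosphatase inhibitors. SDS-PAGE immunoblot for pSMAD1/5, SMAD1, SMAD5 and GAPDH, with densitometry. n = 3 biological replicates; one-way ANOVA with Tukey post hoc test.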

WNK1 = WNK1 (Homo sapiens, UniProt Q9H4A3); test: ThermoFisher Kd Elect screening; type: binding
WNK2 = WNK2 (Homo sapiens, UniProt Q9Y3S1); test: ThermoFisher Kd Elect screening; type: binding
WNK2, sequence (Q9Y3S1 whole entry): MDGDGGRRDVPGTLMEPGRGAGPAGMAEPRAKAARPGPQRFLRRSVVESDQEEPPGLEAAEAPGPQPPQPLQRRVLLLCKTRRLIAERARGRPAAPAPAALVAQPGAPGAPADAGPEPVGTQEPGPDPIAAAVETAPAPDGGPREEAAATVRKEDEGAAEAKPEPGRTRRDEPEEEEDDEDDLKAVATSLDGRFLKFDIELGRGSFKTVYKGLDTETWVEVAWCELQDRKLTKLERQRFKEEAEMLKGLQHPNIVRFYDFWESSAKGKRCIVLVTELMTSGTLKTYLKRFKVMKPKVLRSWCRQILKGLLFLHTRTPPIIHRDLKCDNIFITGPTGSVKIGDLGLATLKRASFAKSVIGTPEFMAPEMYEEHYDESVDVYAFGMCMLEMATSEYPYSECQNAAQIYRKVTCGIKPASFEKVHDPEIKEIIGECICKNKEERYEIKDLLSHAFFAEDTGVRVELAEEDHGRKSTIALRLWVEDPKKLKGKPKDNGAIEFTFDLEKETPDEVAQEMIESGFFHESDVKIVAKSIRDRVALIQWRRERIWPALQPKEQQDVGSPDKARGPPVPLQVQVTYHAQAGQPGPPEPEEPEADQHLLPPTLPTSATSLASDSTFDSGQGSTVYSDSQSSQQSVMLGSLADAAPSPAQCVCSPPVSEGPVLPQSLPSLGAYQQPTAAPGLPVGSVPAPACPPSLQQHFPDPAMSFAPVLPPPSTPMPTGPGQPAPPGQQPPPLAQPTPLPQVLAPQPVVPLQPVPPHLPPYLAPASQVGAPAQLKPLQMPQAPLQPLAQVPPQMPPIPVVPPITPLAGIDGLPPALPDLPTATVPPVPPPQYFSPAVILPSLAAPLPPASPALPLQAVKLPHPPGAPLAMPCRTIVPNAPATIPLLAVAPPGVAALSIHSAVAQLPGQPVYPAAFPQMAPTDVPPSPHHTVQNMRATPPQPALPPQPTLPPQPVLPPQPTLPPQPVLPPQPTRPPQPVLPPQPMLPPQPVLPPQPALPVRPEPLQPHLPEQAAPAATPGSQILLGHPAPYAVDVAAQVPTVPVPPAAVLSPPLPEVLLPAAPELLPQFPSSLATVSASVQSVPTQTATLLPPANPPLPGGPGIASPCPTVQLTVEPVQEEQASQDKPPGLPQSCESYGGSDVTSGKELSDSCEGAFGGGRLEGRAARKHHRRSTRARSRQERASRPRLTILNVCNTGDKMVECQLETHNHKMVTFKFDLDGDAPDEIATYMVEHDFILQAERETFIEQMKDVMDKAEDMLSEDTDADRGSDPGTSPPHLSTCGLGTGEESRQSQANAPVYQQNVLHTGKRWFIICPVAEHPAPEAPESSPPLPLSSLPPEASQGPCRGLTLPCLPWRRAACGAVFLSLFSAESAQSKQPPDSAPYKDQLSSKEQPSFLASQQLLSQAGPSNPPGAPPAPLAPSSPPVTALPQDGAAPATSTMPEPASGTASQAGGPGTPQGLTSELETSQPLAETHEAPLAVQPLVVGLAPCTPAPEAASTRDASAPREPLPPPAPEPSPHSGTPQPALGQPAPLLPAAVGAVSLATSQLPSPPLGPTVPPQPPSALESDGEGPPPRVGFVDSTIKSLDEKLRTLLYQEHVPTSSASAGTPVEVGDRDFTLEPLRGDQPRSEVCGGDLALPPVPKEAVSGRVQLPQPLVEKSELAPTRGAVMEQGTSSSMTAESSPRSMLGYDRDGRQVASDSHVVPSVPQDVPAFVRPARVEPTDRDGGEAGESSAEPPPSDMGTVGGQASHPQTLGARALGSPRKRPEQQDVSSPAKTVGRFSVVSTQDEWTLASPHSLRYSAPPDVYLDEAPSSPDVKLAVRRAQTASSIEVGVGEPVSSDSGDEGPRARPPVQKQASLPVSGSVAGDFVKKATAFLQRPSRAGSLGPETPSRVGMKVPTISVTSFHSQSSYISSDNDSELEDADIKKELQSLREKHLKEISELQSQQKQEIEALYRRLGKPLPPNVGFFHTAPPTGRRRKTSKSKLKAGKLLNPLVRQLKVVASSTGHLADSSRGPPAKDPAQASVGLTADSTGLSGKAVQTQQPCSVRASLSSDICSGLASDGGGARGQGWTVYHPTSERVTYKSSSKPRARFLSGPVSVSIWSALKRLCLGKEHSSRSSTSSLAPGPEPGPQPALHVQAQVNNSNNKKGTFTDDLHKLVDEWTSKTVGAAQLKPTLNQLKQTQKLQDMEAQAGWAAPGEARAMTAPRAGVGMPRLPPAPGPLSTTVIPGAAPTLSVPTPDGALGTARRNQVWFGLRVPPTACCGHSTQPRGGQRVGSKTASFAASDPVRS

fold loss of BMPR2 potency (BMPR2 kinase domain [2]): 2.7 fold
Structure (SMILES): Cn1c(-c2ccc3cnccc3c2)nc2ccc(C(=O)NCc3cccc(C(N)=O)c3)cc21 [CDD-1280, N-(3-Carbamoylbenzyl)-2-(isoquinolin-6-yl)-1-methyl-1H-benzo[d]imidazole-6-carboxamide]

fold improved BMPR2 potency (BMPR2 kinase domain [2]; compared to parent CDD-1431): 4 fold
Structure (SMILES): CCOc1cnc(Nc2cccc(S(N)(=O)=O)c2)nc1N1CCN(c2ccccc2)C(=O)C1 [CDD-1703, 3-((5-Ethoxy-4-(3-oxo-4-phenylpiperazin-1-yl)pyrimidin-2-yl)amino)benzenesulfonamide]

fold loss of BMPR2 potency (BMPR2 kinase domain [2]): complete loss of potency
Structure (SMILES): CNC(=O)c1ccc2nc(-c3ccc4cnccc4c3)n([C@@H]3CC[C@@H](C(=O)NC)C3)c2c1 [CDD-1282, 2-(Isoquinolin-6-yl)-N-methyl-1-((1R,3R)-3-(methylcarbamoyl)cyclopentyl)-1H-benzo[d]imidazole-6-carboxamide]

fold loss of BMPR2 potency (BMPR2 kinase domain [2]): 160 fold
Structure (SMILES): CNC(=O)[C@@H]1CC[C@@H](n2c(-c3cccc(Cl)c3)nc3ccc(C(=O)NCc4cccc(C(N)=O)c4)cc32)C1 [CDD-1284, N-(3-Carbamoylbenzyl)-2-(3-chlorophenyl)-1-((1R,3R)-3-(methylcarbamoyl)cyclopentyl)-1H-benzo[d]imidazole-6-carboxamide]

fold drop in BMPR2 potency (BMPR2 kinase domain [2]; compared to parent CDD-1431): 2 fold
Structure (SMILES): COc1cnc(Nc2cccc(S(N)(=O)=O)c2)nc1N1CCN(c2ccccc2)CC1 [CDD-1496, 3-((5-Methoxy-4-(4-phenylpiperazin-1-yl)pyrimidin-2-yl)amino)benzenesulfonamide]
phosphorylation of SMAD1/5 (pSMAD1/5) [3]: significantly decreased

melting temperature (Tm) (BMPR2 kinase domain [1]): 66.0 °C
Structure (SMILES): CNC(=O)CCc1ccc(C(=O)NCc2cccc(N3CCN(c4nc(Nc5cccc(S(N)(=O)=O)c5)ncc4OC)CC3)c2)cc1 [CDD-1431, N-(3-(4-(5-Methoxy-2-((3-sulfamoylphenyl)amino)pyrimidin-4-yl)piperazin-1-yl)benzyl)-4-(3-(methylamino)-3-oxopropyl)benzamide]

Second part, the compound before the results:

Structure (SMILES): CNC(=O)[C@@H]1CC[C@@H](n2c(-c3ccc4cnccc4c3)nc3ccc(C(=O)NCc4cccc(C(N)=O)c4)cc32)C1 [CDD-1115, N-(3-Carbamoylbenzyl)-2-(isoquinolin-6-yl)-1-((1R,3R)-3-(methylcarbamoyl)cyclopentyl)-1H-benzo[d]imidazole-6-carboxamide]
melting temperature (Tm) (BMPR2 kinase domain [1]): 67.8 °C
selectivity over BMPR2 (ACVRL1 (ALK1)): > 100 fold
selectivity over BMPR2 (ACVR1 (ALK2)): > 100 fold
selectivity over BMPR2 (BMPR1A (ALK3); ALK3, text): > 555 fold
selectivity (BMPR1A (ALK3); ALK3 vs BMPR2): >555×
IC50 (ACVR1B (ALK4)): inactive
selectivity over BMPR2 (TGFBR1 (ALK5); ALK5, text): > 555 fold
selectivity (TGFBR1 (ALK5); ALK5 vs BMPR2): >555×
selectivity over BMPR2 (BMPR1B (ALK6); ALK6, text): > 555 fold
selectivity (BMPR1B (ALK6); ALK6 vs BMPR2): >555×
IC50 (TGFBR2): > 1 µM
selectivity over BMPR2 (TGFBR2; TGFBR2, text): > 555 fold
selectivity (TGFBR2; TGFBR2 vs BMPR2): >555×
IC50 (ACVR2A): inactive
IC50 (ACVR2B): inactive

Structure (SMILES): CNC(=O)[C@@H]1CC[C@@H](n2c(-c3cc(Cl)cc(Cl)c3)nc3ccc(C(=O)NCc4cccc(C(N)=O)c4)cc32)C1 [CDD-1285, N-(3-Carbamoylbenzyl)-2-(3,5-dichlorophenyl)-1-((1R,3R)-3-(methylcarba-moyl)cyclopentyl)-1H-benzo[d]imidazole-6-carboxamide]
fold loss of BMPR2 potency (BMPR2 kinase domain [2]): 160 fold

Structure (SMILES): CNC(=O)[C@@H]1CC[C@@H](n2c(-c3ccc4cnccc4c3)nc3ccc(C(=O)NCc4ccccc4)cc32)C1 [CDD-1283, N-Benzyl-2-(isoquinolin-6-yl)-1-((1R,3R)-3-(methylcarbamoyl)cyclopentyl)-1H-benzo[d]imidazole-6-carboxamide]
fold loss of BMPR2 potency (BMPR2 kinase domain [2]): 6.2 fold

Structure (SMILES): COc1cnc(Nc2cccc(S(N)(=O)=O)c2)nc1N1CCNCC1 [CDD-1497, 3-((5-Methoxy-4-(piperazin-1-yl)pyrimidin-2-yl)amino)benzenesulfonamide]
fold drop in BMPR2 potency (BMPR2 kinase domain [2]; compared to parent CDD-1431): 12 fold

Structure (SMILES): COc1cnc(Nc2cccc(S(N)(=O)=O)c2)nc1N1CCN(c2ccccc2)C(=O)C1 [CDD-1653, 3-((5-Methoxy-4-(3-oxo-4-phenylpiperazin-1-yl)pyrimidin-2-yl)amino)benzenesulfonamide]
phosphorylation of SMAD1/5 (pSMAD1/5) [3]: significantly decreased
Kd (WNK1): > 3 µM
Kd (WNK2): > 3 µM
